Data from PMC4233149 (Clinical cancer research : an official journal of the …, 2014).
Like-named read-outs stand apart in the source and are kept apart here.

Experiments:
[1] = Plasma pharmacokinetics, QW schedule; assay type: in vivo, human
Outline: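 Plasma was sampled after the first and last weekly oral dose of cycle 1 (90–300mg). Concentrations were analysed non-compartmentally for AUC0-168h, Cmax, C48h […], Tmax and apparent terminal t1/2. Last-day/day-1 ratios were derived for AUC, Cmax and C48h.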

[2] = Plasma pharmacokinetics, QOD schedule; assay type: in vivo, human; settings: 60mg QOD
pSer473 AKT [3] = assay: PD biomarker in platelet-rich plasma; assay type: in vivo, human; settings: PRP
pSer473 AKT [4] = assay: PD biomarker in paired tumor biopsies; assay type: in vivo, human
Outline: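 Paired tumor biopsies were taken before and on treatment (oral QW or 60mg QOD). pSer473 AKT was quantified by MSD electrochemiluminescence assay validated to Good Clinical Practice standards. Levels were expressed as percent of each patient's baseline.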

[5] = observed in the earlier QOD dose-escalation study; cited from earlier work
Solubility = assay type: physicochemical; settings: across physiological pH ranges

NC1(c2ccc(-c3nc4ccn5c(=O)[nH]nc5c4cc3-c3ccccc3)cc2)CCC1 [MK-2206]
C48h Last Day / Day1 Ratio (geometric mean) ([1]; 90mg QW): 1.61
Tmax, median (min - max) ([1]; 90mg QW, Day 1): 6.0 (4.0-10.0) h
Tmax, median (min - max) ([1]; 90mg QW, Last Day of cycle 1): 4.0 (4.0-4.0) h
dose proportionality of AUC and Cmax ([1]; 90mg to 300mg QW): increased in a dose-proportional manner
decline of plasma concentrations ([1]; 90mg, 135mg, 200mg, 250mg and 300mg QW): declined in a mono-exponential manner
auto-induction of metabolizing enzymes ([1]; 90mg-300mg QW, cycle 1): no auto-induction of MK-2206 metabolizing enzymes
AUC0-168h Last Day / Day1 Ratio (geometric mean) ([1]; 135mg QW): 1.91
C48h Last Day / Day1 Ratio (geometric mean) ([1]; 135mg QW): 1.86
Cmax Last Day / Day1 Ratio (geometric mean) ([1]; 135mg QW): 1.95
Tmax, median (min - max) ([1]; 135mg QW, Day 1): 4.0 (4.0-10.0) h
Tmax ([1]; 150mg QW, Last Day of cycle 1, N=1): 4.0 h
AUC0-168h Last Day / Day1 Ratio (geometric mean) ([1]; 200mg QW): 1.54
C48h Last Day / Day1 Ratio (geometric mean) ([1]; 200mg QW): 1.49
Cmax Last Day / Day1 Ratio (geometric mean) ([1]; 200mg QW): 1.33
Tmax, median (min - max) ([1]; 200mg QW, Day 1): 6.0 (4.0-10.0) h
Tmax, median (min - max) ([1]; 200mg QW, Last Day of cycle 1): 6.0 (4.0-24.0) h
Tmax, median (min - max) ([1]; 250mg QW, Day 1): 6.0 (4.0-6.0) h
Tmax ([1]; 250mg QW, Last Day of cycle 1, N=1): 4.0 h
Tmax, median (min - max) ([1]; 300mg QW, Day 1): 4.0 (4.0-6.0) h
percent coefficient of variations (CVs) of AUC and Cmax ([1]; QW schedule, inter-patient variability): 12% to 71
Cmax at 200mg QW compared with 60mg QOD ([1]; higher at 200mg QW): about 2 fold
half-life ([1]; human, plasma, oral, 90 mg): 2.98 ± 0.508 days
concentration at 48 h ([1]; human, plasma, oral, 90 mg, C48h Mean ± SD, 90mg QW, Day 1, plasma): 50.9 ± 38.2 nM
concentration at 48 h ([1]; human, plasma, oral, 90 mg, C48h Mean ± SD, 90mg QW, Last Day of cycle 1, plasma): 79.3 ± 33.7 nM
concentration at 48 h ([1]; human, plasma, oral, 90 mg, mean C48h, 90mg QW, multiple dose): 79.3 nM
Tmax ([1]; human, plasma, oral, 135 mg): 5 h
half-life ([1]; human, plasma, oral, 135 mg): 3.7 ± 1.12 days
concentration at 48 h ([1]; human, plasma, oral, 135 mg, C48h Mean ± SD, 135mg QW, Day 1, plasma): 90.3 ± 25.1 nM
concentration at 48 h ([1]; human, plasma, oral, 135 mg, mean C48h, 135mg QW, multiple dose): 158 nM
Tmax ([1]; human, plasma, oral, 150 mg): 4 to 10 h
half-life ([1]; human, plasma, oral, 150 mg): 2.68 days
AUC(0-t) ([1]; human, plasma, oral, 150 mg, AUC0-168h Mean, 150mg QW, Day 1, plasma, N=2): 20.7 µM·h
concentration at 48 h ([1]; human, plasma, oral, 150 mg, C48h, 150mg QW, Last Day of cycle 1, plasma, N=1): 185 nM
concentration at 48 h ([1]; human, plasma, oral, 150 mg, C48h Mean, 150mg QW, Day 1, plasma, N=2): 155 nM
Cmax ([1]; human, plasma, oral, 150 mg, Cmax Mean, 150mg QW, Day 1, plasma, N=2): 337 nM
Cmax ([1]; human, plasma, oral, 150 mg, Cmax, 150mg QW, Last Day of cycle 1, plasma, N=1): 346 nM
concentration at 48 h ([1]; human, plasma, oral, 200 mg, C48h Mean ± SD, 200mg QW, Day 1, plasma): 121 ± 47.4 nM
concentration at 48 h ([1]; human, plasma, oral, 200 mg, mean C48h, 200mg QW, multiple dose): 187 nM
half-life ([1]; human, plasma, oral, 250 mg): 2.24 days
concentration at 48 h ([1]; human, plasma, oral, 250 mg, C48h, 250mg QW, Last Day of cycle 1, plasma, N=1): 74.8 nM
concentration at 48 h ([1]; human, plasma, oral, 250 mg, C48h Mean ± SD, 250mg QW, Day 1, plasma): 103 ± 19.6 nM
Cmax ([1]; human, plasma, oral, 250 mg, Cmax, 250mg QW, Last Day of cycle 1, plasma, N=1): 169 nM
concentration at 48 h ([1]; human, plasma, oral, 300 mg, C48h Mean, 300mg QW, Day 1, plasma): 253 nM
Cmax ([1]; human, plasma, oral, 300 mg, mean Cmax after the first dose, 300mg QW cohort): 466 nM
Cmax ([1]; human, plasma, oral, mean Cmax levels after multiple QW dose administration, 90mg to 250mg QW): 153 to 245 nM
accumulation ratio AUClast day:AUCfirst day [2]: 3.3
overall mean decrease of pSer473 AKT levels (pSer473 AKT [3]; 60mg QOD): 55.3%
time of maximum inhibition of pSer473 AKT post-MK-2206 (pSer473 AKT [3]; 60mg QOD): 6 h
mean pSer473 AKT signal, % of baseline levels (pSer473 AKT [3]; 60mg QOD, 3h, 29 patients): 36.3%
mean pSer473 AKT signal, % of baseline levels (pSer473 AKT [3]; 60mg QOD, 6h, 29 patients): 27.9%
mean pSer473 AKT signal, % of baseline levels (pSer473 AKT [3]; 60mg QOD, 24h, 29 patients): 44.0%
mean pSer473 AKT signal, % of baseline levels (pSer473 AKT [3]; 60mg QOD, 48h, 29 patients): 70.6%
mean pSer473 AKT levels, % of baseline levels (pSer473 AKT [3]; 60mg QOD, 48h, one outlier removed (28 patients), p=0.0004): 60.1%
time of maximal suppression of pSer473 AKT and its substrate pSer9 GSK3β (pSer473 AKT [3]; 150mg QW, breast cancer patient): 24 h
mean pSer473 AKT signal, % of baseline levels (pSer473 AKT [3]; 200mg QW, 24h, n=11): 19.8%
mean pSer473 AKT signal, % of baseline levels (pSer473 AKT [3]; 200mg QW, 48h, n=11): 30.6%
mean pSer473 AKT signal, % of baseline levels (pSer473 AKT [3]; 200mg QW, 96h, n=11): 51.7%
mean pSer473 AKT signal, % of baseline levels (pSer473 AKT [3]; 200mg QW, 168h, n=11): 97.4%
duration of initial suppression of pSer473 AKT phosphorylation signal (pSer473 AKT [3]; QW MTD): at least 96 h
pSer473 AKT levels, % of baseline levels (range) (pSer473 AKT [4]; 60mg QOD, 3 patients): 45.3-56.2%
mean pSer473 AKT levels, % of baseline levels (pSer473 AKT [4]; 60mg QOD, 3 patients, p=0.004): 50.1%
pSer473 AKT signal, % of baseline levels (range) (pSer473 AKT [4]; 200mg QW, 5 patients): 37.5-60.3%
pSer473 AKT signal, % of baseline levels (pSer473 AKT [4]; 200mg QW, 5 patients, p=0.0003): 50.0%
half-life [5]: 60 to 80 h
solubility (Solubility): relatively low solubility
